Data set [1] deals with Plasma. In words: Cmax in healthy human plasma assessed as metabolite BAY 78-1789 Cmax at 40 mg, po administered as two 20 mg immediate release tablets daily for 3 days during 10 hrs overnight fasting state measured after 1 day. It counts as ADME, organism-based. The following applies: in vivo, 24 h. The arrangement: dose 40 mg, route oral. In a few lines:
(§1)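 Healthy Caucasian males took tablets once daily for 3 days with 240 ml water after a 10-h fast. Heparinised blood was drawn predose and at 0.25–14 h after the first and last doses. Plasma parent drug and metabolites M1–M3 were measured by LC/MS-MS (MRM, deuterated internal standard). Noncompartmental analysis gave Cmax observed, t1/2 = 0.693/kel and MRT = AUMC/AUC. Values are geometric means.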

Data set [2] deals with Plasma. In words: Cmax in healthy human plasma assessed as metabolite BAY 78-1789 Cmax at 80 mg, po administered as four 20 mg immediate release tablets daily for 3 days during 10 hrs overnight fasting state measured after 1 day. It counts as ADME, organism-based. The arrangement: dose 80 mg, route oral. Particulars: in vivo, 24 h. A digest of the protocol:
as §1

The subject of data set [3] is Plasma. The data set can be described thus: AUC in healthy human plasma assessed as metabolite BAY 78-1789 AUC at 40 mg, po administered as two 20 mg immediate release tablets daily for 3 days during 10 hrs overnight fasting state measured after 3 day. In kind it is ADME, organism-based. The arrangement: time < 10 hr, dose 40 mg, route oral. Particulars: in vivo. In a few lines:
(§2)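 Healthy Caucasian male volunteers took 40 mg (two 20-mg IR tablets) or 80 mg (four tablets) orally once daily for 3 days, with 240 ml water after a 10-h fast. Plasma was sampled predose to 14 h after the first and last doses. M1/M2/M3 were quantified by LC/MS-MS MRM against a D4-labelled internal standard. Cmax was read from observed data and AUC by log-linear trapezoidal rule, noncompartmental, geometric means.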

In the next data set the test system is Plasmodium falciparum. In words: Antimalarial activity against Plasmodium falciparum K1 in human plasma assessed as inhibition of hypoxanthine uptake by intraerythrocytic malaria parasites by hypoxanthine incorporation assay. In kind it is functional, organism-based. A digest of the protocol: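 K1 or TM90-C2A parasites were sorbitol-synchronized and cultured in RPMI 1640. Drug was diluted in drug-free human serum (0.04–40 ng/ml) or subject plasma was diluted twofold (8–8,192). Parasites were added at 2% hematocrit, 1% parasitemia (>95% rings), and [3H]hypoxanthine uptake was measured over 48 h. IC50 or ID50 came from concentration or dilution-response curves. Equivalent concentration = ID50 × IC50.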

The test system of data set [4] is Plasma. In words: Cmax in healthy human plasma assessed as metabolite BAY 78-1789 Cmax at 80 mg, po administered as single ascending doses during 10 hrs overnight fasting state. In kind it is ADME, organism-based. The arrangement: dose 80 mg, route oral. The following applies: in vivo. A digest of the protocol: (§3)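 Healthy Caucasian male volunteers, single oral dose with 240 ml water after a 10-h overnight fast. Heparinised venous blood was drawn predose and at 0.25–14 h. Plasma was stored frozen. Parent drug and metabolites M1–M3 were measured by LC/MS-MS (MRM, deuterated internal standard). Noncompartmental analysis gave Cmax observed, t1/2 = 0.693/kel (terminal regression) and MRT = AUMC/AUC. Values are geometric means.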

For data set [5], the system named is Plasma. In words: Ratio of AUC (0 to infinity) for metabolite BAY 78-1789 to AUC (0 to infinity) for compound in healthy human plasma at 40 mg, po administered as single dose for 3 days measured after 3 days. It counts as ADME, organism-based. The following applies: in vivo, 72 h. In a few lines:
(§4)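 Healthy Caucasian men (8 active, 4 placebo per dose) dosed with tablets daily for 3 days after 10-h fast. Plasma sampled 0.25–14 h after first and last doses. Parent and metabolites M1–M3 measured by LC/MS-MS (200 µl plasma). Metabolic ratio is metabolite AUC0-∞ divided by parent AUC0-∞ (log-linear trapezoidal, extrapolated by last concentration/kel). First vs third dose compared by paired t test.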

Data set [6] relates to Plasma. The data set can be described thus: Tmax in healthy human plasma assessed as metabolite BAY 78-1789 Tmax at 40 mg, po administered as two 20 mg immediate release tablets daily for 3 days during 10 hrs overnight fasting state measured after 3 day. It counts as ADME, organism-based. Particulars: in vivo, 72 h. A digest of the protocol:
(§5)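 Healthy Caucasian men (8 active, 4 placebo per dose) dosed with tablets daily for 3 days after 10-h fast. Lithium-heparin plasma sampled predose and 0.25–14 h after day-1 and day-3 doses, stored frozen. Parent and M1–M3 quantified by LC/MS-MS in positive-ion MRM. Tmax taken directly from observed individual data.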

Data set [7] concerns Plasma. The data set can be described thus: AUC in healthy human plasma assessed as metabolite BAY 78-1789 AUC at 40 mg, po administered as two 20 mg immediate release tablets daily for 3 days during 10 hrs overnight fasting state measured after 1 day. It counts as ADME, organism-based. On the set-up: time < 10 hr, dose 40 mg, route oral. The following applies: in vivo. In a few lines: as §2

For data set [8], the system named is Plasma. In words: Tmax in healthy human plasma assessed as metabolite BAY 78-1789 Tmax at 80 mg, po administered as four 20 mg immediate release tablets daily for 3 days during 10 hrs overnight fasting state measured after 1 day. It counts as ADME, organism-based. The following applies: in vivo, 24 h. In a few lines: as §5
For data set [9], the system named is Plasma. The data set can be described thus: Half life in healthy human plasma assessed as metabolite BAY 78-1789 Half life at 40 mg, po administered as two 20 mg immediate release tablets daily for 3 days during 10 hrs overnight fasting state measured after 3 day. It counts as ADME, organism-based. Particulars: in vivo, 72 h. A digest of the protocol:
as §1

The subject of data set [10] is Plasma. The data set can be described thus: Half life in healthy human plasma assessed as metabolite BAY 78-1789 Half life at 80 mg, po administered as four 20 mg immediate release tablets daily for 3 days during 10 hrs overnight fasting state measured after 3 day. The following applies: in vivo, 72 h. In kind it is ADME, organism-based. In a few lines:
as §1

The subject of data set [11] is Plasma. In words: Cmax in healthy human plasma assessed as metabolite BAY 78-1789 Cmax at 40 mg, po administered as two 20 mg immediate release tablets daily for 3 days during 10 hrs overnight fasting state measured after 3 day. It counts as ADME, organism-based. On the set-up: dose 40 mg, route oral. Particulars: in vivo, 72 h. A digest of the protocol:
as §1

For data set [12], the system named is Plasma. The data set can be described thus: Ratio of AUC (0 to infinity) for metabolite BAY 78-1789 to AUC (0 to infinity) for compound in healthy human plasma at 40 mg, po administered as single dose for 3 days measured after 1 day. The following applies: in vivo, 24 h. It counts as ADME, organism-based. In a few lines: as §4
In data set [13] the test system is Plasma. In words: Ratio of AUC (0 to infinity) for metabolite BAY 78-1789 to AUC (0 to infinity) for compound in healthy human plasma at 80 mg, po administered as single dose for 3 days measured after 1 day. In kind it is ADME, organism-based. Particulars: in vivo, 24 h. A digest of the protocol: as §4
The subject of data set [14] is Plasma. The data set can be described thus: Cmax in healthy human plasma assessed as metabolite BAY 78-1789 Cmax at 80 mg, po administered as four 20 mg immediate release tablets daily for 3 days during 10 hrs overnight fasting state measured after 3 day. In kind it is ADME, organism-based. The arrangement: dose 80 mg, route oral. Particulars: in vivo, 72 h. A digest of the protocol:
as §1

In data set [15] the test system is Plasma. The data set can be described thus: Tmax in healthy human plasma assessed as metabolite BAY 78-1789 Tmax at 40 mg, po administered as two 20 mg immediate release tablets daily for 3 days during 10 hrs overnight fasting state measured after 1 day. The following applies: in vivo, 24 h. It counts as ADME, organism-based. A digest of the protocol: as §5

In data set [16] the test system is Plasma. In words: Half life in healthy human plasma assessed as metabolite BAY 78-1789 Half life at 80 mg, po administered as four 20 mg immediate release tablets daily for 3 days during 10 hrs overnight fasting state measured after 1 day. It counts as ADME, organism-based. Particulars: in vivo. A digest of the protocol:
as §1

Data set [17] deals with Plasma. The data set can be described thus: AUC (0 to infinity) in healthy human plasma assessed as metabolite BAY 78-1789 AUC (0 to infinity) at 80 mg, po administered as single ascending doses during 10 hrs overnight fasting state. In kind it is ADME, organism-based. On the set-up: dose 80 mg, time infinity, route oral. Particulars: in vivo. In a few lines:
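Healthy Caucasian male volunteers, single oral dose of 80 mg as four 20-mg immediate-release tablets, taken with 240 ml water after a 10-h overnight fast. Lithium-heparin venous blood was drawn predose and at 0.25–14 h, and plasma was stored frozen. Metabolites M1/M2/M3 were measured by LC/MS-MS (positive-ion MRM, deuterated internal standard). Noncompartmental analysis, AUC by log-linear trapezoidal rule extrapolated to infinity (Clast/kel), geometric means.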

In data set [18] the test system is Plasma. The data set can be described thus: Ratio of AUC (0 to infinity) for metabolite BAY 78-1789 to AUC (0 to infinity) for compound in healthy human plasma at 80 mg, po administered as single dose for 3 days measured after 3 days. It counts as ADME, organism-based. The following applies: in vivo, 72 h. In a few lines:
as §4

Data set [19] concerns Plasma. The data set can be described thus: Half life in healthy human plasma assessed as metabolite BAY 78-1789 Half life at 40 mg, po administered as two 20 mg immediate release tablets daily for 3 days during 10 hrs overnight fasting state measured after 1 day. In kind it is ADME, organism-based. Particulars: in vivo, 24 h. A digest of the protocol: as §1
For data set [20], the system named is Plasma. In words: Half-life in healthy human plasma assessed as metabolite BAY 78-1789 half-life at 80 mg, po administered as single ascending doses during 10 hrs overnight fasting state. In kind it is ADME, organism-based. The following applies: in vivo. A digest of the protocol:
as §3

In data set [21] the test system is Plasma. The data set can be described thus: Tmax in healthy human plasma assessed as metabolite BAY 78-1789 Tmax at 80 mg, po administered as four 20 mg immediate release tablets daily for 3 days during 10 hrs overnight fasting state measured after 3 day. It counts as ADME, organism-based. Particulars: in vivo, 72 h. In a few lines:
as §5

The subject of data set [22] is Plasma. In words: AUC in healthy human plasma assessed as metabolite BAY 78-1789 AUC at 80 mg, po administered as four 20 mg immediate release tablets daily for 3 days during 10 hrs overnight fasting state measured after 3 day. In kind it is ADME, organism-based. The arrangement: dose 80 mg, time < 10 hr, route oral. Particulars: in vivo. In a few lines: as §2
The test system of data set [23] is Plasma. The data set can be described thus: AUC in healthy human plasma assessed as metabolite BAY 78-1789 AUC at 80 mg, po administered as four 20 mg immediate release tablets daily for 3 days during 10 hrs overnight fasting state measured after 1 day. On the set-up: dose 80 mg, time < 10 hr, route oral. The following applies: in vivo. It counts as ADME, organism-based. A digest of the protocol: as §2

Values after ≈ are worked out from the molar mass of the structure shown.

The text below walks through data of ChEMBL document CHEMBL1671864, “First assessment in humans of the safety, tolerability, pharmacokinetics, and ex vivo pharmacodynamic antimalarial activity of the new artemisinin derivative artemisone” (Antimicrob Agents Chemother, 2008).

Regarding `C[C@@H]1[C@H](O)C[C@H]2[C@@H](C)[C@H](N3CCS(=O)(=O)CC3)O[C@@H]3O[C@]4(C)CC[C@@H]1[C@]32OO4`, the highest concentration (Cmax) amounted to 27.8 ng/mL in the data set with Plasma [1]; 51.9 ng/mL in the data set on Plasma [2]; 74.3 ng/mL in the data set with Plasma [4]; 22.5 ng/mL in the data set with Plasma [11]; 38.2 ng/mL in the data set on Plasma [14]. Besides, the AUC was found to be 84.9 ng·h/mL in the data set with Plasma [3]; 95.9 ng·h/mL in the data set with Plasma [7]; 294.8 ng·h/mL in the data set with Plasma [17]; 165.1 ng·h/mL with Plasma [22]; 213.1 ng·h/mL in the data set with Plasma [23]. Besides, in the data set on Plasmodium falciparum, the 50% inhibitory concentration (IC50) was found to be 2.3 ng/mL (≈ 5.51 nM). Moreover, the Ratio stood at 0.47 with Plasma [5], 0.54 in the data set on Plasma [12], 0.65 in the data set on Plasma [13] and 0.52 with Plasma [18]. In addition, the Tmax is 2.5 h in the data set with Plasma [6], 2 h in the data set on Plasma [8], 2 h in the data set on Plasma [15] and 2.5 h in the data set on Plasma [21]. For the same compound, the t1/2 worked out at 1.69 h in the data set with Plasma [9]; 1.86 h in the data set on Plasma [10]; 1.83 h in the data set with Plasma [16]; 1.52 h in the data set with Plasma [19]; 1.59 h in the data set on Plasma [20].

In general, Cmax refers to the maximum level reached in the sampled fluid or tissue. The AUC is concentration integrated over time. By IC50 is commonly meant the concentration that gives 50% inhibition. For orientation: Tmax means the time from dosing to the highest level.
